# In ChEMBL document CHEMBL5154742, “Thiosugar naphthalene diimide conjugates: G-quadruplex ligands with antiparasitic and anticancer activity” (Eur J Med Chem, 2022):
# pIC50: −log10 of the molar value. Calls of active or inactive are those of the source. No cut-off for these calls is given here.
# Columns and labels:
# [1] = Selectivity index, ratio of IC50 for cytotoxicity against human MRC5 cells to IC50 for antitrypanosomal activity against Trypanosoma brucei; assay type: toxicity, cell-based; details: MRC5 cells versus Trypanosoma brucei, read-out: Selectivity Index
# How it was run: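 Selectivity index: MRC-5 IC50 divided by T. brucei IC50.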
# Trypanosoma brucei = experiment: Antitrypanosomal activity against Trypanosoma brucei incubated for 72 hrs by alamar blue dye based fluorimetry analysis; assay type: functional, organism-based
# How it was run: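 Bloodstream-form T. brucei S16 (Lister 427, MiTat 1.2), 1×10^3 per well in HMI-9 with 20% hiFBS, exposed to increasing compound concentrations for 72 h at 37 °C, 5% CO2. Resazurin then added for 4 h, cells lysed with SDS, fluorescence read at ex 550/em 590 nm. IC50 from four-parameter logistic fit; three independent runs, each in triplicate.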
# Quadruplex DNA [2] = experiment: Binding affinity to human G-quadruplex telomeric DNA F21T (5'-duplex GGG TTAGGG TTAGGG TTAGGG-3') assessed as change in melting temperature at 1 uM incubated for 5 min by FRET assay; assay type: nucleic-acid assay
# How it was run: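 Fluorescently labelled oligonucleotide annealed (95 °C, 5 min) in 10 mM lithium cacodylate/90 mM LiCl, pH 7.2; 0.2 μM final, with or without ligand. Held 5 min at 25 °C, then heated 0.5 °C/min to 95 °C. Tm taken at normalized signal 0.5; ΔTm = Tm with ligand minus Tm without. Tested in duplicate.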
# HT-29 = experiment: Cytotoxicity against human HT-29 cells assessed as reduction in cell viability incubated for 48 hrs by MTT assay; assay type: functional, cell-based; details: HT-29, 48 h
# How it was run: (§1)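 MTT assay: 5×10^3 cells per well in DMEM with 10% hiFBS (4.5 g/L glucose for HT-29, 1 g/L for MRC-5), exposed to increasing compound concentrations for 48 h at 37 °C. MTT added for 4 h, formazan dissolved in DMSO, absorbance read at 575 nm. IC50 from four-parameter logistic fit.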
# [3] = Drug localization in nucleus of human HT-29 cells at 25 uM incubated for 30 to 120 mins by DAPI staining based fluorescence microscopic analysis; assay type: ADME, subcellular; details: ht-29, 25 µM, time 30-120 min
# How it was run: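 HT-29 cells grown 24 h on coverslips in FBS-free medium, then exposed to 25 μM compound for 30 or 120 min at 37 °C. Mounted in DAPI medium and imaged by widefield fluorescence microscopy; compound emission collected at 578–610 nm, DAPI at 437–474 nm.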
# [4] = Drug uptake in human MRC5 cells at 10 uM incubated for 2 hrs by fluorescence based multiplate reader method; assay type: ADME, cell-based; details: mrc5, 2 h
# How it was run: (§2)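 225,000 trypsinized cells incubated with 10 μM compound in 0.75 mL medium for 2 h at 37 °C; washed three times with PBS, lysed in 3% SDS and sonicated. NDI fluorescence read at ex 485/em 535 nm, quantified against a calibration curve in cell lysate and normalized to BCA protein. Reported as % of compound added.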
# Leishmania major = experiment: Antileishmanial activity against Leishmania major (MHOM/IL/80/Friedlin) promastigotes assessed as reduction in parasite growth incubated for 72 hrs by MTT assay; assay type: functional, organism-based
# How it was run: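 L. major Friedlin promastigotes, 1×10^6/mL in modified RPMI-1640 with 10% hiFBS, exposed to increasing compound concentrations for 72 h at 28 °C; proliferation read by MTT; IC50 from four-parameter logistic fit versus untreated controls.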
# [5] = Selectivity index, ratio of IC50 for human MRC5 cells to IC50 for human HT-29 cells; assay type: toxicity; details: MRC5 cells versus HT-29 cells, read-out: Selectivity Index
# How it was run: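 Selectivity index: MRC-5 IC50 divided by HT-29 IC50.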
# [6] = Drug uptake in human HT-29 cells at 10 uM incubated for 2 hrs by fluorescence based multiplate reader method; assay type: ADME, cell-based; details: ht-29, 2 h; how it was run: as §2
# [7] = Drug localization in cytoplasm of Trypanosoma brucei at 5 uM incubated for 30 to 120 mins by DAPI staining based fluorescence microscopic analysis; assay type: ADME, subcellular; details: time 30-120 min
# How it was run: (§3)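 T. brucei at 1×10^7/mL exposed to 5 μM compound in FBS-free medium for 30 and 120 min at 37 °C; fixed in cold 4% paraformaldehyde, DAPI-stained and imaged by widefield microscopy. Compound excited with the 542–566 filter and emission collected at 578–610 nm.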
# [8] = Cytotoxicity against human MRC5 cells assessed as reduction in cell viability incubated for 48 hrs by MTT assay; assay type: toxicity, cell-based; how it was run: as §1
# [9] = Selectivity index, ratio of IC50 for cytotoxicity against human MRC5 cells to IC50 for antileishmanial activity against Leishmania major (MHOM/IL/80/Friedlin) promastigotes; assay type: toxicity, cell-based; details: read-out: Selectivity Index
# How it was run: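 Selectivity index: MRC-5 IC50 divided by L. major promastigote IC50.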
# [10] = Drug uptake in Trypanosoma brucei at 10 uM incubated for 2 hrs by fluorescence based multiplate reader method; assay type: ADME
# [11] = Drug localization in nucleus of Trypanosoma brucei at 5 uM incubated for 30 to 120 mins by DAPI staining based fluorescence microscopic analysis; assay type: ADME, subcellular; details: time 30-120 min; how it was run: as §3
# Quadruplex DNA [12] = experiment: Binding affinity to human G-quadruplex telomeric DNA F21T (5'-duplex GGG TTAGGG TTAGGG TTAGGG-3') by mass spectrometric analysis; assay type: nucleic-acid assay
# How it was run: (§4)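 Native ESI-FTICR MS in negative ion mode under soft conditions, in 100 mM ammonium acetate; DNA at 5 μM with ligand at 10 μM.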
# Quadruplex DNA [13] = experiment: Binding affinity to parallel G-quadruplex DNA TGGGGT TGGGGT TGGGGT TGGGGT (unknown origin) by mass spectrometric analysis; assay type: nucleic-acid assay; how it was run: as §4
Structure (SMILES),pIC50 (Trypanosoma brucei),ΔTm (Quadruplex DNA [2]) [°C],Drug uptake [3],Drug uptake [4] [%],Drug uptake [6] [%],Drug uptake [7],Drug uptake [10] [%],Drug uptake [11],Activity (Quadruplex DNA [12]),Activity (Quadruplex DNA [13]),selectivity ratio [1],pIC50 (HT-29),pIC50 (Leishmania major),selectivity ratio [5],IC50 at 48 h [8] [nM],selectivity ratio [9]
CN(C)CCCN1C(=O)c2ccc3c4c(c(NCc5cn(CCO[C@@H]6O[C@H](CO)[C@@H](O[C@H]7O[C@H](CO)[C@@H](O)[C@H](O)[C@H]7O)[C@H](O)[C@H]6O)nn5)cc(c24)C1=O)C(=O)N(CCCN(C)C)C3=O,7.22,10,Active,25.5,20.9,Active,7,Active,,,30,6.32,6.10,3.8,1800,2.3
O=C1c2ccc3c4c(c(NCc5cn(CCS[C@@H]6O[C@H](CO)[C@@H](O[C@H]7O[C@H](CO)[C@@H](O)[C@H](O)[C@H]7O)[C@H](O)[C@H]6O)nn5)cc(c24)C(=O)N1CCN1CCOCC1)C(=O)N(CCN1CCOCC1)C3=O,5.52,,,3.3,3.5,,6.7,,,,> 16,4.86,< 4.30,> 3.6,> 50000,
O=C1c2ccc3c4c(c(NCc5cn(CCO[C@@H]6O[C@H](CO)[C@@H](O[C@H]7O[C@H](CO)[C@@H](O)[C@H](O)[C@H]7O)[C@H](O)[C@H]6O)nn5)cc(c24)C(=O)N1CCN1CCOCC1)C(=O)N(CCN1CCOCC1)C3=O,5.48,,,0.8,3.2,,6.1,,,,> 15,4.89,< 4.30,> 3.8,> 50000,
CN(C)CCCN1C(=O)c2ccc3c4c(c(NCc5cn(CCS[C@H]6O[C@H](CO)[C@@H](O)[C@H](O)[C@@H]6O)nn5)cc(c24)C1=O)C(=O)N(CCCN(C)C)C3=O,7.10,,,,,,6.1,,,,34.7,6.06,5.82,3.2,2780,1.8
CN(C)CCCN1C(=O)c2ccc3c4c(c(NCc5cn(CCS[C@@H]6O[C@H](CO)[C@@H](O)[C@H](O)[C@H]6O)nn5)cc(c24)C1=O)C(=O)N(CCCN(C)C)C3=O,7.30,,,,,,,,,,55,6.12,5.86,3.7,2750,2
CN(C)CCCN1C(=O)c2ccc3c4c(c(NCc5cn(CCO[C@H]6O[C@H](CO)[C@@H](O)[C@H](O)[C@@H]6O)nn5)cc(c24)C1=O)C(=O)N(CCCN(C)C)C3=O,7.30,,,,,,8.1,,,,19,6.37,6.52,2.2,950,3.2
O=C1c2ccc3c4c(c(NCc5cn(CCO[C@H]6O[C@H](CO)[C@@H](O)[C@H](O)[C@@H]6O)nn5)cc(c24)C(=O)N1CCN1CCOCC1)C(=O)N(CCN1CCOCC1)C3=O,5.68,,,,,,4.2,,,,14.5,5.07,< 4.30,3.6,30500,
O=C1c2ccc3c4c(c(NCc5cn(CCS[C@@H]6O[C@H](CO)[C@@H](O)[C@H](O)[C@H]6O)nn5)cc(c24)C(=O)N1CCN1CCOCC1)C(=O)N(CCN1CCOCC1)C3=O,5.93,,,,,,,,,,30.3,4.54,4.52,1.2,35700,1.2

# More lines, main results first:
pIC50 (Trypanosoma brucei),ΔTm (Quadruplex DNA [2]) [°C],Drug uptake [3],Drug uptake [4] [%],Drug uptake [6] [%],Drug uptake [7],Drug uptake [10] [%],Drug uptake [11],Activity (Quadruplex DNA [12]),Activity (Quadruplex DNA [13]),Structure (SMILES),selectivity ratio [1],pIC50 (HT-29),pIC50 (Leishmania major),selectivity ratio [5],IC50 at 48 h [8] [nM],selectivity ratio [9]
6.51,,,,,,,,,,O=C1c2ccc3c4c(c(NCc5cn(CCO[C@@H]6O[C@H](CO)[C@@H](O)[C@H](O)[C@H]6O)nn5)cc(c24)C(=O)N1CCN1CCOCC1)C(=O)N(CCN1CCOCC1)C3=O,25.3,5.76,4.98,4.5,7860,0.7
7.30,10,,,,,,,Active,Active,CN(C)CCCN1C(=O)c2ccc3c4c(c(NCc5cn(CCO[C@@H]6O[C@H](CO)[C@H](O)[C@H](O)[C@H]6O)nn5)cc(c24)C1=O)C(=O)N(CCCN(C)C)C3=O,38.8,6.30,4.86,3.9,1940,0.14
7.40,10,,,,,,,Active,Active,CN(C)CCCN1C(=O)c2ccc3c4c(c(NCc5cn(CCS[C@@H]6O[C@H](CO)[C@H](O)[C@H](O)[C@H]6O)nn5)cc(c24)C1=O)C(=O)N(CCCN(C)C)C3=O,38.7,6.46,6.13,4.4,1550,2.1
6.14,,,,,,3.2,,,,O=C1c2ccc3c4c(c(NCc5cn(CCS[C@H]6O[C@H](CO)[C@@H](O)[C@H](O)[C@@H]6O)nn5)cc(c24)C(=O)N1CCN1CCOCC1)C(=O)N(CCN1CCOCC1)C3=O,31,5.47,4.66,6.7,22600,1.1
7.10,,,,,,,,,,CN(C)CCCN1C(=O)c2ccc3c4c(c(NCc5cn(CCO[C@@H]6O[C@H](CO)[C@@H](O)[C@H](O)[C@H]6O)nn5)cc(c24)C1=O)C(=O)N(CCCN(C)C)C3=O,11.5,6.34,6.10,2,920,1.2
